Source: ChEMBL document CHEMBL3244161, “Azabicycloalkanes as analgetics. 3. Structure-activity relationships of 1-phenyl-6-azabicyclo[3.2.1]octanes and absolute stereochemistry of (+)-1-(3-hydroxyphenyl)-6-methyl-6-azabicyclo[3.2.1]octane and its 7-endo-methyl derivative” (J Med Chem, 1977)
Calls of active or inactive are those of the source. The calls are words filed in the database; no cut-off is given here.

How the values were obtained:
[1] = system: Oryctolagus cuniculus; assay: Narcotic antagonist activity in iv dosed rabbit assessed as inhibition of morphine-induced respiratory depression; assay type: functional
In short: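 Rabbits given test compound iv; read-out is antagonism of morphine-induced respiratory depression; expressed as AD50 in mg/kg or as % antagonism at a fixed dose.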

[2] = system: Mus musculus; assay: Analgesic activity in mouse assessed as inhibition of AcOH-induced writhing up to 22.5 mg/kg, sc; assay type: functional, organism-based; parameters: dose 22.5 mg/kg
[3] = Acute toxicity in sc dosed mouse; assay type: organism-based; conditions: in vivo
[4] = system: Mus musculus; assay: Analgesic activity in sc dosed mouse assessed as inhibition of AcOH-induced writhing; assay type: functional; conditions: Mus musculus, sc; read-out: ED50

Question: With C/C=C\N1CC[C@]23CCCC[C@H]2[C@H]1Cc1ccc(O)cc13.Cl as the compound, how does the AD50 [1] read?
Answer: 0.014 mg/kg

Question: Which Activity [2] does the source give for Br.CC1N(C)C2CCCC1(c1cc(O)cc(O)c1)C2 (racemic) here?
Answer: inactive

Question: What about the LD50 [3] of the same compound?
Answer: > 100 mg/kg

Question: Which ED50 [4] does the source give for CN1CC2(c3ccccc3)CCCC1C2.Cl (racemic) here?
Answer: 22.8 mg/kg

Question: And the LD50 [3]?
Answer: > 30 mg/kg

Question: For COc1cccc(C23CCCC(C2)NC3)c1.O=C(O)C(=O)O (racemic), which Activity [2] is on record?
Answer: inactive

Question: What about the LD50 [3] of the same compound?
Answer: > 100 mg/kg

Question: With Br.COc1cccc(C23CCCC(C2)NC3C)c1 (racemic) as the compound, how does the Activity [2] read?
Answer: inactive

Question: And the LD50 [3]?
Answer: > 100 mg/kg

Question: For Br.Oc1cccc(C23CCCC(C2)NC3)c1 (racemic), which Activity [2] is on record?
Answer: inactive

Question: And the LD50 [3]?
Answer: > 100 mg/kg

Question: Which Activity [2] does the source give for Br.CC1NC2CCCC1(c1cccc(O)c1)C2 (racemic) here?
Answer: inactive

Question: And the LD50 [3]?
Answer: > 100 mg/kg

Question: Which ED50 [4] does the source give for Br.COc1cccc(C23CCCC(C2)N(C)C3)c1 (racemic) here?
Answer: 8.6 mg/kg

Question: What about the LD50 [3] of the same compound?
Answer: 31.2 mg/kg

Question: With Br.COc1cccc(C23CCCC(C2)N(C)C3C)c1 (racemic) as the compound, how does the ED50 [4] read?
Answer: 6.1 mg/kg

Question: And the LD50 [3]?
Answer: 25.9 mg/kg

Question: Which ED50 [4] does the source give for Br.CCC1N(C)C2CCCC1(c1cccc(O)c1)C2 (racemic) here?
Answer: 8.8 mg/kg

Question: And the LD50 [3]?
Answer: 59.8 mg/kg

Question: Which Activity [2] does the source give for Br.CC1N(C)C2CCCC1(c1ccccc1O)C2 (racemic) here?
Answer: inactive

Question: And the LD50 [3]?
Answer: > 100 mg/kg

Question: Which Activity [2] does the source give for Br.CC1N(C)C2CCCC1(c1ccc(O)cc1)C2 (racemic) here?
Answer: inactive

Question: What about the LD50 [3] of the same compound?
Answer: > 100 mg/kg

Question: With CN1CC2(c3cc(O)cc(O)c3)CCCC1C2 (racemic) as the compound, how does the Activity [2] read?
Answer: inactive

Question: And the LD50 [3]?
Answer: > 225 mg/kg

Question: For Br.CCCCCC(=O)Oc1cccc(C23CCCC(C2)N(C)C3C)c1 (racemic), which ED50 [4] is on record?
Answer: 12.3 mg/kg

Question: And the LD50 [3]?
Answer: 156 mg/kg

Question: With Br.CC1N(C)C2CCCC1(c1cccc(OC(=O)c3ccccc3)c1)C2 (racemic) as the compound, how does the ED50 [4] read?
Answer: 5.7 mg/kg

Question: What about the LD50 [3] of the same compound?
Answer: 156 mg/kg

Question: Which results are given for Br.CC1N(C)C2CCCC1(c1cccc(OC(=O)c3cccnc3)c1)C2 (racemic)?
Answer: ED50 [4]: 5.5 mg/kg; LD50 [3]: 184 mg/kg

Question: Which results are given for O=C(O)C(=O)O.c1ccc(CCN2CC3(c4ccccc4)CCCC2C3)cc1 (racemic)?
Answer: Activity [2]: inactive; LD50 [3]: > 100 mg/kg

Question: What does the source list for Cl.O=C(CCN1CC2(c3ccccc3)CCCC1C2)c1ccccc1 (racemic)?
Answer: Activity [2]: inactive; LD50 [3]: > 100 mg/kg

Question: For Cl.O=C(CCCN1CC2(c3ccccc3)CCCC1C2)c1ccc(F)cc1 (racemic), which ED50 [4] is on record?
Answer: 4.1 mg/kg

Question: What about the LD50 [3] of the same compound?
Answer: > 200 mg/kg

Question: What does the source list for CCCCCCN1CC2(c3cccc(O)c3)CCCC1C2.Cl (racemic)?
Answer: ED50 [4]: 17.5 mg/kg; LD50 [3]: > 100 mg/kg

Question: For Cl.Oc1cccc(C23CCCC(C2)N(CC2CC2)C3)c1 (racemic), which AD50 [1] is on record?
Answer: 1.8 mg/kg

Question: And the ED50 [4]?
Answer: 30 mg/kg

Question: And the LD50 [3]?
Answer: > 100 mg/kg

Question: Which Activity [2] does the source give for O=C(O)C(=O)O.Oc1cccc(C23CCCC(C2)N(CCc2ccccc2)C3)c1 (racemic) here?
Answer: inactive

Question: What about the LD50 [3] of the same compound?
Answer: > 100 mg/kg

Question: Which results are given for Cl.O=C(CCN1CC2(c3cccc(O)c3)CCCC1C2)c1ccccc1 (racemic)?
Answer: ED50 [4]: 10.1 mg/kg; LD50 [3]: 184 mg/kg

Question: Which ED50 [4] does the source give for Cl.O=C(CCCN1CC2(c3cccc(O)c3)CCCC1C2)c1ccccc1 (racemic) here?
Answer: 5.2 mg/kg

Question: What about the LD50 [3] of the same compound?
Answer: > 100 mg/kg

Question: For Cl.O=C(CCCN1CC2(c3cccc(O)c3)CCCC1C2)c1ccc(F)cc1 (racemic), which ED50 [4] is on record?
Answer: 2 mg/kg

Question: And the LD50 [3]?
Answer: > 100 mg/kg

Question: Which results are given for CCN1C2CCCC(c3cccc(O)c3)(C2)C1C.Cl (racemic)?
Answer: Activity [2]: inactive; LD50 [3]: > 30 mg/kg

Question: With C=CCN1C2CCCC(c3cccc(O)c3)(C2)C1C.Cl (racemic) as the compound, how does the AD50 [1] read?
Answer: 0.17 mg/kg

Question: What about the ED50 [4] of the same compound?
Answer: 22.5 mg/kg

Question: What about the LD50 [3] of the same compound?
Answer: > 30 mg/kg

Question: Which AD50 [1] does the source give for CC1C2CCCC1(c1cccc(O)c1)CN2C (racemic; 13) here?
Answer: 1.1 mg/kg

Question: What about the LD50 [3] of the same compound?
Answer: > 30 mg/kg

Question: Which LD50 [3] does the source give for Br.CC1C2CCCC1(c1cccc(O)c1)C(C)N2C (racemic; 14) here?
Answer: > 30 mg/kg

Question: With CC1C2CCCC1(c1cccc(O)c1)CN2C (racemic; 15) as the compound, how does the AD50 [1] read?
Answer: 0.18 mg/kg

Question: With C=CCN1CC[C@]23c4c5ccc(O)c4O[C@H]2[C@@H](O)C=C[C@H]3[C@H]1C5.Cl [NALORPHINE HYDROCHLORIDE] as the compound, how does the AD50 [1] read?
Answer: 0.16 mg/kg

Question: For C=CCN1CC[C@]23c4c5ccc(O)c4O[C@H]2C(=O)CC[C@@]3(O)[C@H]1C5.Cl [NALOXONE HYDROCHLORIDE], which AD50 [1] is on record?
Answer: 0.0044 mg/kg
